For six compounds, MBC, inhibition and Activity results are on record in ChEMBL document CHEMBL1221347, “Identification of 3',4',5'-trimethoxychalcone analogues as potent inhibitors of Helicobacter pylori-induced inflammation in human gastric epithelial cells” (Bioorg Med Chem Lett, 2010).

The test system of data set [1] is Helicobacter pylori. Put plainly: Antibacterial activity against multidrug-resistant Helicobacter pylori v1254. Type of data set: functional. The procedure, abridged:
(§1)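 Minimum bactericidal concentration (MBC), expressed in µM, determined against H. pylori reference strain Hp 26695 and the clinical isolates v1254 and v1354. Both isolates are resistant to metronidazole and clarithromycin. Amoxicillin, clarithromycin and metronidazole served as standard antimicrobial comparators.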

Data set [2] concerns Helicobacter pylori. Put plainly: Inhibition of Helicobacter pylori-induced inflammation in human AGS cells assessed as reduction of NF-kappaB activity at 2.5 uM after 6 hrs by luciferase reporter gene assay relative to control. Type of data set: functional. The procedure, abridged:
(§2)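 AGS cells transfected with an NF-κB luciferase reporter construct. Cells were treated with compound (2.5–10 µM) and infected with H. pylori, then luciferase expression was measured. Activity is expressed relative to DMSO-treated control. Antibiotics at 2.5 µM served as reference. Values are mean ± SD of at least three independent experiments.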

For data set [3], the system named is Helicobacter pylori. Put plainly: Antibacterial activity against multidrug-resistant Helicobacter pylori v1354. The format is functional. In short, it runs like this:
as §1

For data set [4], the system named is Helicobacter pylori. Put plainly: Antibacterial activity against Helicobacter pylori Hp 26695. The format is functional. In short, it runs like this:
as §1

The subject of data set [5] is Helicobacter pylori. Put plainly: Inhibition of Helicobacter pylori invasion into human AGS cells at 2.5 uM after 6 hrs. The format is functional. The procedure, abridged: (§3)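 AGS cells, untreated or treated with compound, then infected with H. pylori at MOI 50 for 6 h. Bacterial adhesion to, or invasion into, the cells was measured. Compounds tested at 2.5, 5.0 and 10.0 µM. DMSO vehicle and antibiotic controls at 2.5 µM. Values are mean ± SD of at least six independent experiments; Student's t-test against DMSO-treated cells.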

Data set [6] relates to Helicobacter pylori. Description: Inhibition of Helicobacter pylori-induced inflammation in human AGS cells assessed as reduction of IL-8 production at 10 uM by ELISA. Type of data set: functional. The procedure, abridged:
(§4)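 IL-8 in culture supernatants measured from H. pylori-infected AGS cells pre-treated with compound at 2.5, 5.0 or 10.0 µM. Inhibition calculated against DMSO control-treated cells. Values are mean ± SD of at least three independent experiments.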
(An ELISA detects its analyte on a solid surface through an enzyme-linked reagent.)

In data set [7] the test system is Helicobacter pylori. Description: Inhibition of Helicobacter pylori invasion into human AGS cells at 10 uM after 6 hrs. Type of data set: functional. In short, it runs like this:
as §3

The test system of data set [8] is Helicobacter pylori. Description: Inhibition of Helicobacter pylori-induced inflammation in human AGS cells assessed as reduction of NF-kappaB activity at 10 uM after 6 hrs by luciferase reporter gene assay relative to control. The format is functional. In short, it runs like this: as §2
Data set [9] deals with Helicobacter pylori. Put plainly: Inhibition of Helicobacter pylori-induced inflammation in human AGS cells assessed as reduction of NF-kappaB activity after 6 hrs by luciferase reporter gene assay relative to control. The format is functional. In short, it runs like this: as §2
For orientation: A reporter such as luciferase makes a cellular process visible.

The subject of data set [10] is Helicobacter pylori. Description: Inhibition of Helicobacter pylori invasion into human AGS cells at 5 uM after 6 hrs. The format is functional. The procedure, abridged: as §3
The subject of data set [11] is Helicobacter pylori. Put plainly: Inhibition of Helicobacter pylori-induced inflammation in human AGS cells assessed as reduction of NF-kappaB activity at 5 uM after 6 hrs by luciferase reporter gene assay relative to control. Type of data set: functional. In short, it runs like this:
as §2

For data set [12], the system named is Helicobacter pylori. Description: Inhibition of sHelicobacter pylori adhesion into human AGS cells at 2.5 uM after 6 hrs. The format is functional. The procedure, abridged:
as §3

For data set [13], the system named is Helicobacter pylori. Put plainly: Inhibition of Helicobacter pylori adhesion into human AGS cells at 5 uM after 6 hrs. The format is functional. In short, it runs like this: as §3
Another data set relates to AGS. Description: Cytotoxicity against human AGS cells assessed as cell viability at 0.5 ug/ml by MTT assay. Type of data set: cell-based. The conditions noted are these: in the assay text read “0.5 mg/ml” for “0.5 ug/ml”. In short, it runs like this:
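MTT viability assay on AGS human gastric epithelial cells, run at 0.5 mg/ml, the top concentration used in the H. pylori growth test.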
In general terms: Tetrazolium dyes change colour on reduction, which living cells bring about.

The subject of data set [14] is Helicobacter pylori. Put plainly: Inhibition of Helicobacter pylori-induced inflammation in human AGS cells assessed as reduction of IL-8 production at 2.5 uM by ELISA. Type of data set: functional. The procedure, abridged: as §4
The test system of data set [15] is Helicobacter pylori. Put plainly: Inhibition of Helicobacter pylori adhesion into human AGS cells at 10 uM after 6 hrs. Type of data set: functional. In short, it runs like this: as §3
For data set [16], the system named is Helicobacter pylori. Put plainly: Inhibition of Helicobacter pylori-induced inflammation in human AGS cells assessed as reduction of IL-8 production at 5 uM by ELISA. The format is functional. The procedure, abridged:
as §4

In brackets after ≈: the same amount, converted by molar mass. Activity calls are given as the source filed them. No cut-off for these calls is given here.

By MBC is commonly meant the lowest tested concentration that kills the bacteria rather than only halting them. Low readings indicate more potent killing, high ones less potent killing. Usually inhibition stands for how much of the control response was suppressed. With `Cc1ncc([N+](=O)[O-])n1CCO` [METRONIDAZOLE], the results for the MBC against Helicobacter pylori [1], against Helicobacter pylori [3] and in the data set on Helicobacter pylori [4] were 400 µM (≈ 68.5 µg/mL), 800 µM (≈ 137 µg/mL) and 25 µM (≈ 4.28 µg/mL), respectively. For the same compound, the inhibition entry in the data set on Helicobacter pylori [2] was “inactive”. Further, the inhibition at 2.5 µM in the data set with Helicobacter pylori [5] came to 20%. In the data set with Helicobacter pylori [6], the inhibition at 10 µM is 81.9%.

Regarding `COc1cc(/C=C/C(=O)c2cc(OC)c(OC)c(OC)c2)ccc1O`, the MBC with Helicobacter pylori [1], against Helicobacter pylori [3] and with Helicobacter pylori [4] was 12.5 µM (≈ 4.3 µg/mL) throughout. Moreover, the inhibition at 10 µM with Helicobacter pylori [7] is 100%; in the data set on Helicobacter pylori [8], 99.9%. The inhibition result in the data set with Helicobacter pylori [9] is “Dose-dependent effect”. Moreover, the inhibition at 5 µM in the data set with Helicobacter pylori [10] was determined as 91%; in the data set on Helicobacter pylori [11] it was 98.6%; with Helicobacter pylori [13], 98.8%. Further, the inhibition at 2.5 µM with Helicobacter pylori [2] came out at 86.1%; in the data set with Helicobacter pylori [12], 88.2%; in the data set with Helicobacter pylori [5] it was 57.6%. The Activity result in the data set with AGS is “Non-toxic”.

`COc1cccc(/C=C/C(=O)c2cc(OC)c(OC)c(OC)c2)c1OC`: the results for the MBC against Helicobacter pylori [1], against Helicobacter pylori [3] and against Helicobacter pylori [4] were 50 µM (≈ 17.9 µg/mL), 25 µM (≈ 8.96 µg/mL) and 25 µM (≈ 8.96 µg/mL), respectively. For the same compound, the inhibition at 2.5 µM is 24.6% in the data set with Helicobacter pylori [14], 39.8% with Helicobacter pylori [2] and 66.6% in the data set with Helicobacter pylori [12]. The inhibition result with Helicobacter pylori [7] and in the data set on Helicobacter pylori [10] was “Active” in each case. The inhibition at 10 µM with Helicobacter pylori [8] stood at 90.6%; in the data set with Helicobacter pylori [15] it was 99.9%; with Helicobacter pylori [6], 87%. Besides, in the data set with Helicobacter pylori [9], the inhibition result was “Dose-dependent effect”. Further, the inhibition entry with Helicobacter pylori [5] is “inactive”. The inhibition at 5 µM with Helicobacter pylori [16] was found to be 65.2%; in the data set on Helicobacter pylori [13], 73.3%. The Activity entry with AGS is reported as “Non-toxic”.

For `CC1(C)S[C@@H]2[C@H](NC(=O)[C@H](N)c3ccc(O)cc3)C(=O)N2[C@H]1C(=O)O` [AMOXICILLIN], the minimum bactericidal concentration (MBC) against Helicobacter pylori [1], against Helicobacter pylori [3] and against Helicobacter pylori [4] was 12.5 µM (≈ 4.57 µg/mL) throughout. Further, the inhibition entry in the data set on Helicobacter pylori [2] was “inactive”. In the data set with Helicobacter pylori [5], this compound gave an inhibition at 2.5 µM above 90%. Further, the inhibition at 10 µM in the data set with Helicobacter pylori [6] came out at 81.9%.

For the compound `CC[C@H]1OC(=O)[C@H](C)[C@@H](O[C@H]2C[C@@](C)(OC)[C@@H](O)[C@H](C)O2)[C@H](C)[C@@H](O[C@@H]2O[C@H](C)C[C@H](N(C)C)[C@H]2O)[C@](C)(OC)C[C@@H](C)C(=O)[C@H](C)[C@@H](O)[C@]1(C)O` [CLARITHROMYCIN], the MBC was determined as 50 µM (≈ 37.4 µg/mL) against Helicobacter pylori [1], 25 µM (≈ 18.7 µg/mL) in the data set with Helicobacter pylori [3] and 1.6 µM (≈ 1.2 µg/mL) against Helicobacter pylori [4]. In addition, the inhibition result in the data set on Helicobacter pylori [2] is “inactive”. Also, in the data set with Helicobacter pylori [5], the inhibition at 2.5 µM is above 90%. Besides, the inhibition at 10 µM in the data set on Helicobacter pylori [6] was found to be 81.9%.

On to `COc1ccc(/C=C/C(=O)c2cc(OC)c(OC)c(OC)c2)cc1`, for which the MBC with Helicobacter pylori [1], against Helicobacter pylori [3] and against Helicobacter pylori [4] was 100 µM (≈ 32.8 µg/mL) in each case. The figures for the inhibition at 2.5 µM in the data set on Helicobacter pylori [14] and in the data set on Helicobacter pylori [2] were 8% and 14.7%, respectively. Further, the inhibition result in the data set with Helicobacter pylori [7], in the data set with Helicobacter pylori [10], with Helicobacter pylori [15] and with Helicobacter pylori [13] was “Active” throughout. The inhibition at 10 µM in the data set with Helicobacter pylori [8] was found to be 66%; in the data set on Helicobacter pylori [6], 59.4%. In the data set with Helicobacter pylori [9], the inhibition result is “Dose-dependent effect”. Further, the inhibition entry in the data set on Helicobacter pylori [5] is “inactive”. Also, the inhibition at 5 µM with Helicobacter pylori [16] was 23.4%. Besides, the Activity result in the data set on AGS is “Non-toxic”.
